ChEMBL document CHEMBL1128722, “Mechanism-based isocoumarin inhibitors for human leukocyte elastase. Effect of the 7-amino substituent and 3-alkoxy group in 3-alkoxy-7-amino-4-chloroisocoumarins on inhibitory potency” (J Med Chem, 1995)

Experiments:
[1] = biological target: T1, Chymotrypsin-like elastase family member 2A (Sus scrofa) (UniProt P08419); assay: The second order inactivation rate constant expressed as inhibition of porcine pancreatic elastase (PPE).Inhibitor concentrations were 0.04-2.0 mM
T1 sequence (whole entry): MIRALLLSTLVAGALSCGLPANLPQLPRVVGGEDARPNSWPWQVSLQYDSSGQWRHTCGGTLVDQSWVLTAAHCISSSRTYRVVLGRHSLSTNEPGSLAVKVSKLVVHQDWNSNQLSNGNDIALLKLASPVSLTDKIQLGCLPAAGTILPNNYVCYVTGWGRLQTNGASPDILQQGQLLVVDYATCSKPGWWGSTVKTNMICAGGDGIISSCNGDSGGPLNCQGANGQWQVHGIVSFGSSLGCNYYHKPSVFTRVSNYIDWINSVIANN

[2] = biological target: T2, Cathepsin G (Homo sapiens) (UniProt P08311); assay: Inhibition of cathepsin G at 35-710 uM
T2 sequence (whole entry): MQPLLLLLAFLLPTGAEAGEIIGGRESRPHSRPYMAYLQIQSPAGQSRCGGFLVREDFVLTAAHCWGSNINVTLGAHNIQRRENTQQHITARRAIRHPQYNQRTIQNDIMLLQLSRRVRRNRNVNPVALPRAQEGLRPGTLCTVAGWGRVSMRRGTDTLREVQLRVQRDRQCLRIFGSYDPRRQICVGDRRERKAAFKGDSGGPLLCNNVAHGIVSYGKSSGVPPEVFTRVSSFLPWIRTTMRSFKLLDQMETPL
Outline: (§1)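 Kitz–Wilson incubation method. Enzyme was preincubated with inhibitor (added in DMSO) in 0.1 M HEPES, 0.5 M NaCl, pH 7.5, at 25 °C. Aliquots were taken over time and diluted into pNA substrate: HLE MeO-Suc-Ala-Ala-Pro-Val-pNA (0.2–0.5 mM), PPE Suc-Ala-Ala-Ala-pNA, ChT and Cat G Suc-Val-Pro-Phe-pNA (0.4–0.5 mM). Release was read at 410 nm. kobs/[I] from ln(v0/vt) vs time. Mean of two determinations. Fast rates measured with equimolar inhibitor and enzyme.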

[3] = biological target: T3, Neutrophil elastase (Homo sapiens) (UniProt P08246); assay: The second order inactivation rate constant expressed as inhibition of human leukocyte elastase (HLE). Inhibitor concentrations were 0.07-710 uM
T3 sequence (whole entry): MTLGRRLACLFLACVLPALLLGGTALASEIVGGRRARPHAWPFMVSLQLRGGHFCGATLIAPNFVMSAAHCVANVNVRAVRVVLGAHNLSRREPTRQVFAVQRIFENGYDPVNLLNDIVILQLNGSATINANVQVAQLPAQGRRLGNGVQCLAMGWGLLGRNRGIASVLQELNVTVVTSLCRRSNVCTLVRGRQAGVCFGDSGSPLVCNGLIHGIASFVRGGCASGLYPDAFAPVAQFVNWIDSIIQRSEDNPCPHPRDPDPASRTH
Outline: as §1

[4] = biological target: T2, Cathepsin G (Homo sapiens); assay: Inhibition of cathepsin G(Cat G) at 35-710 uM
Outline: as §1

[5] = biological target: T3, Neutrophil elastase (Homo sapiens); assay: Inhibition of human leukocyte elastase(HLE) at 0.7-1.7 uM
Outline: as §1

[6] = biological target: Chymotrypsinogen A (Bos taurus) (UniProt P00766); assay: The second order inactivation rate constant was expressed as inhibition of chymotrypsin (ChT).Inhibitor concentrations were 360-570 uM
Outline: as §1

[7] = biological target: T3, Neutrophil elastase (Homo sapiens); assay: The second order inactivation rate constant was expressed as inhibition of human leukocyte elastase (HLE). Inhibitor concentrations were 0.4-4 uM
Outline: as §1

[8] = biological target: T1, Chymotrypsin-like elastase family member 2A (Sus scrofa); assay: The second order inactivation rate constant was expressed as inhibition of porcine pancreatic elastase (PPE).Inhibitor concentrations were 2-600 uM
Outline: as §1

[9] = biological target: T3, Neutrophil elastase (Homo sapiens); assay: Second order inactivation rate constant for inhibition of human leukocyte elastase.
Outline: as §1

[10] = biological target: T3, Neutrophil elastase (Homo sapiens); assay: Inhibition of human leukocyte elastase.
Outline: as §1

[11] = Half-life for hydrolysis was determined from kinetic constant.; assay type: ADME
Outline: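 Spontaneous hydrolysis in 0.1 M HEPES, 0.5 M NaCl, pH 7.5, 10% v/v DMSO final, 25 °C. Inhibitor added from 2.9–5.0 mM DMSO stock. Ring opening followed as absorbance decrease at 385 nm (ε385 = 3300 M⁻¹ cm⁻¹). Half-life from the first-order rate. Two determinations, standard errors ±15% or less.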

K obs / 1 [1] | K obs / 1 [3] | SMILES | also measured
13 M⁻¹ s⁻¹ | 15600 M⁻¹ s⁻¹ | O=C(NCc1ccccc1)Nc1ccc2c(Cl)c(OCCCBr)oc(=O)c2c1 | inhibition [4]: 21%
3500 M⁻¹ s⁻¹ | 31000 M⁻¹ s⁻¹ | Cc1cccc(C(=O)N[C@@H](Cc2ccccc2)C(=O)Nc2ccc3c(Cl)c(OCCBr)oc(=O)c3c2)c1 | 
1900 M⁻¹ s⁻¹ | 40000 M⁻¹ s⁻¹ | O=C(O)CCC(=O)N[C@@H](Cc1ccccc1)C(=O)Nc1ccc2c(Cl)c(OCCBr)oc(=O)c2c1 | half-life [11]: 2.5 h
30 M⁻¹ s⁻¹ | 160000 M⁻¹ s⁻¹ | CC(C)(C)OC(=O)N[C@H](Cc1ccccc1)C(=O)Nc1ccc2c(Cl)c(OCCBr)oc(=O)c2c1 | inhibition [4]: 19%
6 M⁻¹ s⁻¹ | 4410 M⁻¹ s⁻¹ | O=C(Nc1ccc2c(Cl)c(OCCBr)oc(=O)c2c1)NC(c1ccccc1)c1ccccc1 | 
40 M⁻¹ s⁻¹ | 170000 M⁻¹ s⁻¹ | C[C@H](NC(=O)Nc1ccc2c(Cl)c(OCCBr)oc(=O)c2c1)c1cccc2ccccc12 | 
4950 M⁻¹ s⁻¹ | 480000 M⁻¹ s⁻¹ | O=C(Cc1ccccc1)Nc1ccc2c(Cl)c(OCCBr)oc(=O)c2c1 | K obs / 1 [2]: 70 M⁻¹ s⁻¹
76 M⁻¹ s⁻¹ | 390000 M⁻¹ s⁻¹ | O=C(Nc1ccc2c(Cl)c(OCCBr)oc(=O)c2c1)Nc1cccc2ccccc12 | inhibition [4]: 22%
28 M⁻¹ s⁻¹ | 32400 M⁻¹ s⁻¹ | O=C(Cc1ccccc1)Nc1ccc2c(Cl)c(OCCCBr)oc(=O)c2c1 | inhibition [4]: 28%
1250 M⁻¹ s⁻¹ | > 480000 M⁻¹ s⁻¹ | O=c1oc(OCCBr)c(Cl)c2ccc(NC(=S)Nc3ccccc3)cc12 | K obs / 1 [2]: 200 M⁻¹ s⁻¹
 | > 390000 M⁻¹ s⁻¹ | O=C(O)c1ccc(N/C(S)=N/c2ccc3c(Cl)c(OCCBr)oc(=O)c3c2)cc1 | K obs / 1 [2]: 450 M⁻¹ s⁻¹
300 M⁻¹ s⁻¹ | 21000 M⁻¹ s⁻¹ | O=C(Nc1ccccc1)Nc1cccc(C(=O)NC(Cc2ccccc2)C(=O)Nc2ccc3c(Cl)c(OCCBr)oc(=O)c3c2)c1 (stereo not drawn) | 
130 M⁻¹ s⁻¹ | 6100 M⁻¹ s⁻¹ | O=C(Nc1ccccc1)Nc1ccc(C(=O)NC(Cc2ccccc2)C(=O)Nc2ccc3c(Cl)c(OCCBr)oc(=O)c3c2)cc1 (stereo not drawn) | 

Further lines, the molecule ahead of its results:

SMILES | K obs / 1 [1] | K obs / 1 [3] | also measured
COC(=O)CCC(=O)Nc1ccc2c(Cl)c(OCCBr)oc(=O)c2c1 | 1500 M⁻¹ s⁻¹ |  | 
CC(Br)COc1oc(=O)c2cc([N+](=O)[O-])ccc2c1Cl (stereo not drawn) | 1060 M⁻¹ s⁻¹ |  | K obs / 1 [2]: 1660 M⁻¹ s⁻¹
CCCOc1oc(=O)c2cc(NC(=O)CC(C)C)ccc2c1Cl |  |  | k obs / 1 [5]: > 220000 M⁻¹ s⁻¹
CCCOc1oc(=O)c2cc(NC(C)=O)ccc2c1Cl |  |  | k obs / 1 [5]: > 190000 M⁻¹ s⁻¹
COc1oc(=O)c2cc(NC(=O)[C@H](Cc3c[nH]c4ccccc34)NC(=O)OC(C)(C)C)ccc2c1Cl |  |  | k obs / 1 [6]: 33 M⁻¹ s⁻¹; k obs / 1 [7]: 79000 M⁻¹ s⁻¹; k obs / 1 [8]: 5800 M⁻¹ s⁻¹
CCCOc1oc(=O)c2cc(NC(=O)[C@@H](NC(=O)OC(C)(C)C)C(C)C)ccc2c1Cl |  |  | k obs / 1 [5]: 64000 M⁻¹ s⁻¹
CC(C)COc1oc(=O)c2cc(N)ccc2c1Cl |  |  | k obs / 1 [9]: 2700 M⁻¹ s⁻¹; [I] [10]: 50 µM
O=C(O)c1cccc(N/C(S)=N/c2ccc3c(Cl)c(OCCBr)oc(=O)c3c2)c1 |  | > 240000 M⁻¹ s⁻¹ | K obs / 1 [2]: 320 M⁻¹ s⁻¹
CC(Br)COc1oc(=O)c2cc(N)ccc2c1Cl (stereo not drawn) | 62 M⁻¹ s⁻¹ | 24000 M⁻¹ s⁻¹ | K obs / 1 [2]: 150 M⁻¹ s⁻¹
COc1oc(=O)c2cc(NC(=O)C(Cc3ccccc3)NC(=O)c3cccc(NC(=O)Nc4ccccc4)c3)ccc2c1Cl (stereo not drawn) |  |  | k obs / 1 [6]: 110 M⁻¹ s⁻¹; k obs / 1 [7]: 28000 M⁻¹ s⁻¹; k obs / 1 [8]: 54 M⁻¹ s⁻¹
O=C1CC(c2ccccc2)CC(=O)N1c1ccc2c(Cl)c(OCCBr)oc(=O)c2c1 | 75 M⁻¹ s⁻¹ | 85000 M⁻¹ s⁻¹ | half-life [11]: > 48 h
COCCOCCOc1oc(=O)c2cc(N)ccc2c1Cl |  |  | k obs / 1 [9]: 33 M⁻¹ s⁻¹; [I] [10]: 710 µM
COc1oc(=O)c2cc(NC(=O)C(Cc3ccccc3)NC(=O)c3ccc(NC(=O)Nc4ccccc4)cc3)ccc2c1Cl (stereo not drawn) |  |  | k obs / 1 [6]: 10 M⁻¹ s⁻¹; k obs / 1 [7]: 15000 M⁻¹ s⁻¹; k obs / 1 [8]: 68 M⁻¹ s⁻¹
CC(=O)Nc1ccc2c(Cl)c(OCCCBr)oc(=O)c2c1 | 24 M⁻¹ s⁻¹ | 24400 M⁻¹ s⁻¹ | K obs / 1 [2]: 170 M⁻¹ s⁻¹
